Reference: ChEMBL document CHEMBL6087409, “Synthesis of α-fluorocinnamate derivatives as novel cathepsin S inhibitors with in vitro antiproliferative activity against pancreatic cancer cells” (Bioorg Med Chem, 2024)
Activity calls are given as the source filed them. No cut-off for these calls is given here.

Legend:
[1] = Thiol reactivity of compound in phosphate buffer with N-acetyl cysteine at pH 7.4 assessed as micheal adduct formation measured after 24 hrs by 19F-NMR spectroscopic analysis; assay type: physicochemical; details: pH 7.4, 24 h
BXPC-3 = experiment: Cytotoxicity against human BXPC-3 cells assessed as inhibition of cell growth incubated for 5 days by MTS assay; details: BXPC-3, 120 h
CAPAN-1 = experiment: Cytotoxicity against human CAPAN-1 cells assessed as inhibition of cell growth incubated for 5 days by MTS assay; details: CAPAN-1, 120 h
[2] = target: Procathepsin L (Homo sapiens) (UniProt P07711); experiment: Inhibition of human cathepsin L using Z-phe-Arg-AMC as substrate at 20 uM by FRET-based enzymatic cleavage assay relative to control
[3] = target: Cathepsin B (Homo sapiens) (UniProt P07858); experiment: Inhibition of human cathepsin B using Z-phe-Arg-AMC as substrate at 20 uM by FRET-based enzymatic cleavage assay relative to control
[4] = Thiol reactivity of compound in phosphate buffer with N-acetyl cysteine at pH 7.4 assessed as micheal adduct formation by measuring conversion rate measured after 1 hrs by HPLC-MS analysis; assay type: physicochemical; details: pH 7.4, 1 h
Method in brief: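 Compound with 1.1 equiv N-acetylcysteine in PBS pH 7.4 containing 10% ACN, stirred 1 h at 37 °C. The mixture was concentrated under reduced pressure, and consumption of starting material and adduct formation were followed by HPLC-MS.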

[5] = Inhibition of recombinant SARS-CoV-2 main protease using Dabcyl-KTSAVLQSGFRKME-Edans as substrate assessed as reduction in proteolytic activity preincubated for 10 mins followed by substrate addition and measured after 10 mins by FRET-based enzymatic cleavage assay; design: species or system Severe acute respiratory syndrome coronavirus 2
Human coronavirus OC43 = experiment: Antiviral activity against HCoV-OC43 infected in human HCT-8 cells preincubated with cell for 1 hrs followed by viral infection and measured after 72 hrs by focus forming reduction assay; assay type: functional, organism-based; details: Betacoronavirus 1, HCT-8
[6] = test system: Severe acute respiratory syndrome coronavirus 2; experiment: Inhibition of recombinant SARS-CoV-2 main protease using Dabcyl-KTSAVLQSGFRKME-Edans as substrate assessed as reduction in proteolytic activity at 20 uM preincubated for 10 mins followed by substrate addition and measured after 10 mins by FRET-based enzymatic cleavage assay relative to control; details: time 20.0 min
Method in brief: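 Recombinant SARS-CoV-2 Mpro at 50 nM final, with 25 µM final substrate and 20 µM final compound, in 20 mM Tris pH 7.5, 0.1 mM EDTA, 1 mM DTT, 200 mM NaCl. Substrate cleavage was followed at 25 °C as rising Edans fluorescence (ex 335/em 493 nm) after release of the Dabcyl quencher.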

[7] = Thiol reactivity of compound in phosphate buffer with N-acetyl cysteine at pH 7.4 assessed as micheal adduct formation by measuring conversion rate measured after 24 hrs by HPLC-MS analysis; assay type: physicochemical; details: pH 7.4, 24 h

Procathepsin L (Homo sapiens), sequence (P07711 114-333 limits assumed): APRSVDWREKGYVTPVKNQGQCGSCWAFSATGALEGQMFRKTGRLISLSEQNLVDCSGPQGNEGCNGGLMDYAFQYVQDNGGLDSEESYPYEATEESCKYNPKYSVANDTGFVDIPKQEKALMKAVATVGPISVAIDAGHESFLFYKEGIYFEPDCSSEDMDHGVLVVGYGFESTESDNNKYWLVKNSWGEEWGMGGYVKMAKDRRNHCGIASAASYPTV

Structure (SMILES)	IC50 (BXPC-3) [µM]	IC50 (CAPAN-1) [µM]	inhibition [2]	inhibition [6] [%]	other results
CCOC(=O)/C(F)=C/c1ccc(N)cc1	–	–	–	–	Activity [1]: Active
CCOC(=O)/C(F)=C/c1ccc(NC(=O)[C@H](Cc2ccccc2)NC(=O)c2cc3ccccc3[nH]2)cc1	14.1	28.3	inactive	–	–
CCOC(=O)/C(F)=C/c1ccc(NC(=O)[C@H](Cc2ccccc2)NC(=O)OCc2c[nH]c3ccccc23)cc1	5.79	20.8	29%	–	inhibition [3]: 20%; Activity [4]: ~ 80%
CCOC(=O)/C(F)=C/c1ccc(NC(=O)[C@H](Cc2ccccc2)NC(=O)OCc2ccccc2)cc1	25.9	40.6	inactive	–	–
CCOC(=O)/C=C/c1ccc(NC(=O)[C@H](Cc2ccccc2)NC(=O)OCc2c[nH]c3ccccc23)cc1	–	–	–	60	IC50 [5]: 12.4 µM; EC50 (Human coronavirus OC43): 9.14 µM
CCOC(=O)/C=C/c1ccc(NC(=O)[C@H](Cc2ccccc2)NC(=O)OCc2ccccc2)cc1	–	–	–	40	Activity [7]: 70%
